Measurements as given in ChEMBL document CHEMBL2016459, “Toll-like receptor (TLR)-7 and -8 modulatory activities of dimeric imidazoquinolines” (J Med Chem, 2012).
Calls of active or inactive are those of the source. The calls are words filed in the database; no cut-off is given here.

What was measured:
[1] = target: Toll-like receptor 3 (Homo sapiens) (UniProt O15455); assay: Agonist activity at human TLR3 HEK-Blue cells assessed as increase in NFkappaB activation by sAP reporter gene assay; assay type: functional, cell-based
Sequence of Toll-like receptor 3 (Homo sapiens) (O15455 whole entry): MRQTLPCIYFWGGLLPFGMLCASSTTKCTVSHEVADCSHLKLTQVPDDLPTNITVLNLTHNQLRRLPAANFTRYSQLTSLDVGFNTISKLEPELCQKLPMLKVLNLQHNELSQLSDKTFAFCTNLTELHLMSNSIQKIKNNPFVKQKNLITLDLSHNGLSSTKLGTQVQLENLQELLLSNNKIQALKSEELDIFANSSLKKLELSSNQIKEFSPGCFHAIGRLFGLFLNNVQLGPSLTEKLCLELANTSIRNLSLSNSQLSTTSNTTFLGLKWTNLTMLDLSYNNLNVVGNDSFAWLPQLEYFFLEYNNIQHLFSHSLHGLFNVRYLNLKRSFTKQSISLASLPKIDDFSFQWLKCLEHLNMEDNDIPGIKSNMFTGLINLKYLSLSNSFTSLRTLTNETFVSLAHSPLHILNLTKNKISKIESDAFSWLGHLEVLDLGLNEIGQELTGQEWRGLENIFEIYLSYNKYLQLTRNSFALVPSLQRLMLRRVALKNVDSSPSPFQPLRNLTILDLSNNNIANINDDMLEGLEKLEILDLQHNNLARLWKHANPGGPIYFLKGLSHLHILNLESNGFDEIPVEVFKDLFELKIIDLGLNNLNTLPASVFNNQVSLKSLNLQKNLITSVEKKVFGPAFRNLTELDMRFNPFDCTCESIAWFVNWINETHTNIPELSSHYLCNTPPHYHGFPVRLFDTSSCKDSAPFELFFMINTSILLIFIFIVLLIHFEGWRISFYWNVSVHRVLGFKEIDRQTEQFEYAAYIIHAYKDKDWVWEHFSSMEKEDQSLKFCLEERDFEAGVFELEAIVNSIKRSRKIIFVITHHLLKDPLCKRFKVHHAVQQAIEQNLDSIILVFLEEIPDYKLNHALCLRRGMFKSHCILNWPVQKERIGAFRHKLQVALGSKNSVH
How it was run: (§1)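 HEK293 cells stably transfected with human TLR3, TLR7 or TLR8 plus MD2 and an NF-κB/AP-1-driven secreted alkaline phosphatase reporter (HEK-Blue), kept in selection medium with zeocin and normocin. Cells at ~10^5 cells/ml were grown to confluency and then given graded concentrations of stimuli. Supernatant sAP was read spectrophotometrically at 620 nm with a chromogen in HEK-detection medium.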

Toll-like receptor 7 [2] = target: T1, Toll-like receptor 7 (Homo sapiens, UniProt Q9NYK1); assay: Agonist activity at human TLR7 expressed in HEK-Blue cells assessed as increase in NFkappaB activation by sAP reporter gene assay; assay type: functional, cell-based; how it was run: as §1
T1 sequence (Q9NYK1 whole entry): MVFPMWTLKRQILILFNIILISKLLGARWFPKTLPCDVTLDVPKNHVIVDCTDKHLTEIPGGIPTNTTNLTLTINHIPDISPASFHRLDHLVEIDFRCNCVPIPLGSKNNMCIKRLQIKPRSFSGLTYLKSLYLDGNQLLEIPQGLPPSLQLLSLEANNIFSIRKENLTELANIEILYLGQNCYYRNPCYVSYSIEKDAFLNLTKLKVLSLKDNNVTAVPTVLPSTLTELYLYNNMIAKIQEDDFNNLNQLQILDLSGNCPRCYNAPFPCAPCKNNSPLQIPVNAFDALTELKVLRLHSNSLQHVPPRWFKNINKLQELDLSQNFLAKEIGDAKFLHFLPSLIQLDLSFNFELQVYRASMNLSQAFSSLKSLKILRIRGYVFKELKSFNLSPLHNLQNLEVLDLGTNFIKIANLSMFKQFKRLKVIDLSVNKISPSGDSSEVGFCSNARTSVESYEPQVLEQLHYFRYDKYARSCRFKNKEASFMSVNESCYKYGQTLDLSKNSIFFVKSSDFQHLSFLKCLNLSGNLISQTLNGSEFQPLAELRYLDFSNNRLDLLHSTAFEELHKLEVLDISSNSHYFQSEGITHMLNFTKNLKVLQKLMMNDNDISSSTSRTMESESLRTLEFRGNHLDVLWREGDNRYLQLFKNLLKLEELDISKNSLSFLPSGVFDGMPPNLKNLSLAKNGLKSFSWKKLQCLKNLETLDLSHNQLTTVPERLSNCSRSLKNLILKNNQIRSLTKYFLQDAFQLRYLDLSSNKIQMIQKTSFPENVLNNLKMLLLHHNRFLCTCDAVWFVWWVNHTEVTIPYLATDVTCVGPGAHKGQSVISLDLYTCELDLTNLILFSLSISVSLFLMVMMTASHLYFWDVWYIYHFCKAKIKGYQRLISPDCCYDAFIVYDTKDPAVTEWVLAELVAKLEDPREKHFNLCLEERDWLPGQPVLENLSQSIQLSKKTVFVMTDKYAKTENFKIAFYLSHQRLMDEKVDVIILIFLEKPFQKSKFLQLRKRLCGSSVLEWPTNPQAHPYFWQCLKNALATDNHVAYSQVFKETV

PBMC = assay: Immunostimulatory activity in human PBMC assessed as induction IFN-alpha production after 12 hrs by ELISA; assay type: functional, cell-based
How it was run: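 Healthy-donor PBMCs were prepared by Ficoll-Hypaque gradient and aliquoted at 10⁶ cells. Cells were stimulated 12 h with graded test concentrations. Supernatant was diluted 1:20 and IFN-α measured in triplicate by high-sensitivity human IFN-α ELISA.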

Toll-like receptor 8 [3] = target: T2, Toll-like receptor 8 (Homo sapiens, UniProt Q9NR97); assay: Agonist activity at human TLR8 expressed in HEK-Blue cells assessed as increase in NFkappaB activation by sAP reporter gene assay; assay type: functional, cell-based; how it was run: as §1
T2 sequence (Q9NR97 whole entry): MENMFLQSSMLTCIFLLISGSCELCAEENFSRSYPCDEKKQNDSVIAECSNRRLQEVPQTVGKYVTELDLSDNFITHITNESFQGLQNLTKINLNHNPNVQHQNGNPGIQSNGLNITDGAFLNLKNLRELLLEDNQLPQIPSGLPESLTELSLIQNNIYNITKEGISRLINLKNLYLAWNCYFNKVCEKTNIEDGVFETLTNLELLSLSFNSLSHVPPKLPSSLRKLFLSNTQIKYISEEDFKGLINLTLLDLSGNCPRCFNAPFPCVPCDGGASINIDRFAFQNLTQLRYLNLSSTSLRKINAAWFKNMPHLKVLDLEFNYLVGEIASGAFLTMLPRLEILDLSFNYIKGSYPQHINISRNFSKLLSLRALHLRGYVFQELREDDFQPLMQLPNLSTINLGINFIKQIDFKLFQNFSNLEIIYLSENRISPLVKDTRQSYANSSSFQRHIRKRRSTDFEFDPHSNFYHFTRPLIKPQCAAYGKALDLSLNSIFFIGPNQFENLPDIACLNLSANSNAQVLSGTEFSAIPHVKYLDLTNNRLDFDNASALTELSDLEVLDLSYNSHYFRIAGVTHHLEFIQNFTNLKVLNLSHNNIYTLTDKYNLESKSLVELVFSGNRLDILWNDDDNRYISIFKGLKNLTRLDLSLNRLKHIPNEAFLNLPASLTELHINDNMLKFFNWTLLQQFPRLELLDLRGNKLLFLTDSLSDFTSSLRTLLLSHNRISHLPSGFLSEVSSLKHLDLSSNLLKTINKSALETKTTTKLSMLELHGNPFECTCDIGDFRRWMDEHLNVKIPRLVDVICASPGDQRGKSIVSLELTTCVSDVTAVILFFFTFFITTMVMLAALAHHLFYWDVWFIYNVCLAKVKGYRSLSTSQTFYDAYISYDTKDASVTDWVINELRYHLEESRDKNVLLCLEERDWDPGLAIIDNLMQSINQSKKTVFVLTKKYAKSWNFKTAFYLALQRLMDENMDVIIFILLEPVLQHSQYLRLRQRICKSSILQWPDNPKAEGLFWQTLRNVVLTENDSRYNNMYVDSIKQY

[4] = target: T3, Toll-like receptor 7 (Homo sapiens) (UniProt Q9NYK1); assay: (§2) Antagonist activity at TLR7 in human PBMC assessed as inhibition of gardiquimod-induced TNF-alpha release after 12 hrs by bead array assay; assay type: functional
T3 sequence (whole entry): T1 sequence (Q9NYK1 whole entry)
How it was run: (§3)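 Human PBMCs from healthy donors, isolated by Ficoll-Hypaque, 10⁶ cells per aliquot. Cells were incubated 12 h with graded test concentrations plus 10 μg/ml gardiquimod. Supernatants were diluted 1:20 and analytes measured in triplicate by cytokine/chemokine bead array. Three independent experiments.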

[5] = target: T3, Toll-like receptor 7 (Homo sapiens); assay: (§4) Antagonist activity at TLR7 in human PBMC assessed as inhibition of gardiquimod-induced IL-1beta release after 12 hrs by bead array assay; assay type: functional; how it was run: as §3
Toll-like receptor 7 [6] = target: T1, Toll-like receptor 7; assay: Antagonist activity at TLR7 in human PBMC assessed as inhibition of gardiquimod-induced IL-8 release after 12 hrs by bead array assay; assay type: functional; how it was run: as §3
Toll-like receptor 8 [7] = target: T2, Toll-like receptor 8; assay: Antagonist activity at TLR8 in human PBMC assessed as inhibition of CL075-TNF-alpha release after 12 hrs by bead array assay; assay type: functional
How it was run: (§5)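 Ficoll-Hypaque-isolated healthy-donor PBMCs (10⁶ cells) were exposed 12 h to graded test concentrations together with 10 μg/ml CL075. Supernatants were diluted 1:20 and each cytokine or chemokine assayed in triplicate by bead array. Three independent experiments.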

Toll-like receptor 8 [8] = target: T2, Toll-like receptor 8; assay: Antagonist activity at TLR8 in human PBMC assessed as inhibition of CL075-induced IL-6 release after 12 hrs by bead array assay; assay type: functional; how it was run: as §5
Toll-like receptor 8 [9] = target: T2, Toll-like receptor 8; assay: Antagonist activity at TLR8 in human PBMC assessed as inhibition of CL075-induced IL-8 release after 12 hrs by bead array assay; assay type: functional; how it was run: as §5
Toll-like receptor 7 [10] = target: T1, Toll-like receptor 7; assay: Antagonist activity at TLR7 in human PBMC assessed as inhibition of gardiquimod-induced IL-6 release after 12 hrs by bead array assay; assay type: functional; how it was run: as §3
Toll-like receptor 7 [11] = target: T1, Toll-like receptor 7; assay: as §2; assay type: functional; how it was run: as §3
Toll-like receptor 7 [12] = target: T1, Toll-like receptor 7; assay: as §4; assay type: functional; how it was run: as §3
Toll-like receptor 7 [13] = target: T1, Toll-like receptor 7; assay: Antagonist activity at TLR7 in human PBMC assessed as inhibition of gardiquimod-induced CXCL10 release after 12 hrs by bead array assay; assay type: functional; how it was run: as §3
Toll-like receptor 7 [14] = target: T1, Toll-like receptor 7; assay: Antagonist activity at TLR7 in human PBMC assessed as inhibition of gardiquimod-induced CCL2 release after 12 hrs by bead array assay; assay type: functional; how it was run: as §3
Toll-like receptor 8 [15] = target: T2, Toll-like receptor 8; assay: Antagonist activity at TLR8 in human PBMC assessed as inhibition of CL075-induced IL-1beta release after 12 hrs by bead array assay; assay type: functional; how it was run: as §5
Toll-like receptor 8 [16] = target: T2, Toll-like receptor 8; assay: Antagonist activity at TLR8 in human PBMC assessed as inhibition of CL075-induced CXCL10 release after 12 hrs by bead array assay; assay type: functional; how it was run: as §5
Toll-like receptor 8 [17] = target: T2, Toll-like receptor 8; assay: Antagonist activity at TLR8 in human PBMC assessed as inhibition of CL075-induced CCL2 release after 12 hrs by bead array assay; assay type: functional; how it was run: as §5
[18] = target: T4, Toll-like receptor 8 (Homo sapiens) (UniProt Q9NR97); assay: Inhibition of human TLR8 expressed in HEK-Blue cells by schild plot analysis
T4 sequence (whole entry): T2 sequence (Q9NR97 whole entry)

| Activity [1] | EC50 (Toll-like receptor 7 [2]) | SMILES | other results |
| --- | --- | --- | --- |
| inactive | 560 nM | CCCCc1nc2c(NCCCCCCCCNc3nc4ccccc4c4c3nc(CCCC)n4Cc3ccccc3)nc3ccccc3c2n1Cc1ccccc1 |  |
| inactive |  | Nc1nc2ccccc2c2c1nc(CCCCc1nc3c(N)nc4ccccc4c3n1Cc1ccccc1)n2Cc1ccccc1 |  |
| inactive | 3000 nM | CCCCc1nc2c(NCCCCCCCCCCNc3nc4ccccc4c4c3nc(CCCC)n4Cc3ccccc3)nc3ccccc3c2n1Cc1ccccc1 |  |
| inactive | 240 nM | CCCCc1nc2c(N)nc3ccccc3c2n1Cc1ccc(CNC(=O)CCCCCCC(=O)NCc2ccc(Cn3c(CCCC)nc4c(N)nc5ccccc5c43)cc2)cc1 | Activity (PBMC): Dose-dependent effect |
| inactive | 110 nM | CCCCc1nc2c(N)nc3ccccc3c2n1Cc1ccc(CNC(=O)CCCCC(=O)NCc2ccc(Cn3c(CCCC)nc4c(N)nc5ccccc5c43)cc2)cc1 | Activity (PBMC): Dose-dependent effect |
| inactive | 450 nM | CCCCc1nc2c(N)nc3ccc(N)cc3c2n1Cc1ccc(CN)cc1 |  |
| inactive | 2050 nM | CCCCc1nc2c(NCCCCNc3nc4ccccc4c4c3nc(CCCC)n4Cc3ccccc3)nc3ccccc3c2n1Cc1ccccc1 |  |
| inactive |  | Nc1nc2ccccc2c2c1nc(CCCc1nc3c(N)nc4ccccc4c3n1Cc1ccccc1)n2Cc1ccccc1 | IC50 (Toll-like receptor 7 [6]): 50 nM; IC50 (Toll-like receptor 8 [7]): 50 nM; IC50 (Toll-like receptor 8 [8]): 50 nM; IC50 (Toll-like receptor 8 [9]): 50 nM; IC50 (Toll-like receptor 7 [10]): 50 nM; IC50 (Toll-like receptor 7 [11]): 50 nM; IC50 (Toll-like receptor 7 [12]): 50 nM; IC50 (Toll-like receptor 7 [13]): 50 nM; IC50 (Toll-like receptor 7 [14]): 50 nM; IC50 (Toll-like receptor 8 [15]): 50 nM; IC50 (Toll-like receptor 8 [16]): 50 nM; IC50 (Toll-like receptor 8 [17]): 50 nM; inhibition [18]: Active |

The remaining lines, values behind:

| SMILES | Activity [1] | EC50 (Toll-like receptor 7 [2]) | other results |
| --- | --- | --- | --- |
| CCCCc1nc2c(N)nc3ccc([N+](=O)[O-])cc3c2n1Cc1ccc(CN)cc1 | inactive | 560 nM |  |
| CCCCc1nc2c(N)nc3ccc(NC(=O)CCCCCCC(=O)Nc4ccc5nc(N)c6nc(CCCC)n(Cc7ccc(CN)cc7)c6c5c4)cc3c2n1Cc1ccc(CN)cc1 | inactive | 4020 nM |  |
| Nc1nc2ccccc2c2c1nc(CCCCCCc1nc3c(N)nc4ccccc4c3n1Cc1ccccc1)n2Cc1ccccc1 | inactive |  |  |
| CCCCc1nc2c(N)nc3ccccc3c2n1Cc1ccc(CNC(=O)CCCCCCCCCCC(=O)NCc2ccc(Cn3c(CCCC)nc4c(N)nc5ccccc5c43)cc2)cc1 | inactive | 170 nM | EC50 (Toll-like receptor 8 [3]): 4780 nM; Activity (PBMC): Dose-dependent effect |
| CCCCc1nc2c(N)nc3ccc(NC(=O)CCCCC(=O)Nc4ccc5nc(N)c6nc(CCCC)n(Cc7ccc(CN)cc7)c6c5c4)cc3c2n1Cc1ccc(CN)cc1 | inactive | 7240 nM | Activity (PBMC): Dose-dependent effect |
| CCCCc1nc2c(N)nc3ccc(NC(=O)CCCCCCCCCCC(=O)Nc4ccc5nc(N)c6nc(CCCC)n(Cc7ccc(CN)cc7)c6c5c4)cc3c2n1Cc1ccc(CN)cc1 | inactive | 5400 nM |  |
| CCN(CC)CCCC(C)Nc1ccnc2cc(Cl)ccc12 (centres undefined) |  |  | inhibition [4]: Active; inhibition [5]: Active |
| Nc1nc2ccccc2c2c1nc(CCCCCCCCCCc1nc3c(N)nc4ccccc4c3n1Cc1ccccc1)n2Cc1ccccc1 | inactive |  |  |
| CCCCc1nc2c(NCCCCCCCCCCCCNc3nc4ccccc4c4c3nc(CCCC)n4Cc3ccccc3)nc3ccccc3c2n1Cc1ccccc1 | inactive | 1420 nM | Activity (PBMC): Dose-dependent effect |
